Results: ChEMBL document CHEMBL3808313, “Comparing the efficacy of photodynamic and sonodynamic therapy in non-melanoma and melanoma skin cancer” (Bioorg Med Chem, 2016)
The source made the active and inactive calls. The rule behind the calls is not given here.

How the values were obtained:
A-431 [1] = experiment: Cytotoxicity against human A431 cells assessed as reduction in cell viability at 1 uM preincubated for 4 hrs followed by 5 J/cm'-2 red light irradiation measured after 24 hrs by MTT assay; assay type: functional, cell-based
How it was run: (§1)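 A431 squamous carcinoma cells were seeded and incubated with ALA (1 or 2 μM) for 4 h. They were then exposed to either red light (630 nm ± 15 nm) or ultrasound. Viability was read by MTT assay 24 h after treatment.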

A-431 [2] = experiment: Cytotoxicity against human A431 cells assessed as reduction in cell viability at 2 uM preincubated for 4 hrs followed by 90 J/cm'-2 ultrasound irradiation measured after 24 hrs by MTT assay relative to control; assay type: functional; details: A-431, light or radiation study; how it was run: as §1
A-431 [3] = experiment: Cytotoxicity against human A431 cells assessed as reduction in cell viability at 1 uM preincubated for 4 hrs followed by 90 J/cm'-2 ultrasound irradiation measured after 24 hrs by MTT assay; assay type: functional, cell-based; how it was run: as §1
A-431 [4] = experiment: Cytotoxicity against human A431 cells assessed as reduction in cell viability at 2 uM preincubated for 4 hrs followed by 5 J/cm'-2 red light irradiation measured after 24 hrs by MTT assay relative to control; assay type: functional; details: A-431, light or radiation study; how it was run: as §1
[5] = Induction of ROS generation in EtOH/H2O solution assessed as reduction in DPBF absorbance at 0.5 uM preincubated with compound followed by white light irradiation for 30 mins by UV-visible spectrometric analysis relative to control; assay type: physicochemical; parameters: scale not given: the % may be the effect or the level left; details: 0.5 h
[6] = Antitumor activity against mouse B16-F10-luc2 cells ectopically xenografted in nude mouse assessed as tumor growth at 100 uM pretreated with compound followed by white light irradiation measured on day 4 post dosing relative to control; assay type: functional
[7] = Cytotoxicity against mouse B16-F10-luc2 cells assessed as reduction in cell viability at 0.5 uM preincubated for 3 hrs followed by 90 J/cm'-2 ultrasound irradiation for 60 sec measured after 24 hrs by MTT assay relative to control; assay type: functional; details: B16-F10-luc2, light or radiation study
[8] = Cytotoxicity against mouse RIF1 cells assessed as reduction in cell viability at 0.5 uM preincubated for 3 hrs followed by 11.4 J/cm'-2 white light irradiation for 30 sec measured after 24 hrs by MTT assay relative to control; assay type: functional; details: RIF-1, light or radiation study
[9] = Induction of ROS generation in EtOH/H2O solution assessed as reduction in DPBF absorbance at 0.5 uM preincubated with compound followed by ultrasound irradiation for 30 mins by UV-visible spectrometric analysis relative to control; assay type: physicochemical; parameters: scale not given: the % may be the effect or the level left; details: 0.5 h
HeLa [10] = experiment: Cytotoxicity against human HeLa cells assessed as reduction in cell viability at 0.5 uM preincubated for 3 hrs followed by 90 J/cm'-2 ultrasound irradiation for 60 sec measured after 24 hrs by MTT assay relative to control; assay type: functional; details: light or radiation study
RIF-1 [11] = experiment: Cytotoxicity against mouse RIF1 cells assessed as reduction in cell viability at 0.5 uM preincubated for 3 hrs followed by white light irradiation through 3.4 to 6.8 mm guinea pig skin barrier by MTT assay; assay type: functional, cell-based
[12] = Cytotoxicity against mouse B16-F10-luc2 cells assessed as reduction in cell viability at 0.5 uM preincubated for 3 hrs followed by 11.4 J/cm'-2 white light irradiation for 30 sec measured after 24 hrs by MTT assay relative to control; assay type: functional; details: B16-F10-luc2, light or radiation study
[13] = Cytotoxicity against mouse RIF1 cells assessed as reduction in cell viability at 0.5 uM preincubated for 3 hrs followed by 22.8 J/cm'-2 white light irradiation for 60 sec measured after 24 hrs by MTT assay relative to control; assay type: functional; details: RIF-1, light or radiation study
HeLa [14] = experiment: Cytotoxicity against human HeLa cells assessed as reduction in cell viability at 0.5 uM preincubated for 3 hrs followed by 22.8 J/cm'-2 white light irradiation for 60 sec measured after 24 hrs by MTT assay relative to control; assay type: functional; details: light or radiation study
[15] = Antitumor activity against mouse B16-F10-luc2 cells ectopically xenografted in nude mouse assessed as tumor growth at 100 uM pretreated with compound followed by ultrasound irradiation measured up to 6 days post dosing relative to control; assay type: functional
RIF-1 [16] = experiment: Cytotoxicity against mouse RIF1 cells assessed as reduction in cell viability at 0.5 uM preincubated for 3 hrs followed by ultrsound irradiation through 3.4 to 6.8 mm guinea pig skin barrier by MTT assay; assay type: functional, cell-based
Mus musculus [17] = experiment: Toxicity in nude mouse xenografted ectopically with mouse B16-F10-Luc2 cells assessed as reduction in body weight at 100 uM pretreated with compound followed by ultrasound irradiation measured up to 6 days post dosing relative to control; assay type: organism-based; details: in vivo
[18] = Cytotoxicity against mouse RIF1 cells assessed as reduction in cell viability at 0.5 uM preincubated for 3 hrs followed by 90 J/cm'-2 ultrasound irradiation for 60 sec measured after 24 hrs by MTT assay relative to control; assay type: functional; details: RIF-1, light or radiation study
Mus musculus [19] = experiment: Toxicity in nude mouse xenografted ectopically with mouse B16-F10-Luc2 cells assessed as reduction in body weight at 100 uM pretreated with compound followed by white light irradiation measured up to 6 days post dosing relative to control; assay type: organism-based; details: in vivo
[20] = Cytotoxicity against mouse B16-F10-luc2 cells assessed as reduction in cell viability at 0.5 uM preincubated for 3 hrs followed by 22.8 J/cm'-2 white light irradiation for 60 sec measured after 24 hrs by MTT assay relative to control; assay type: functional; details: B16-F10-luc2, light or radiation study
[21] = Cytotoxicity against mouse RIF1 cells assessed as reduction in cell viability at 0.5 uM preincubated for 3 hrs followed by 45 J/cm'-2 ultrasound irradiation for 30 sec measured after 24 hrs by MTT assay relative to control; assay type: functional; details: RIF-1, light or radiation study
[22] = Antitumor activity against mouse B16-F10-luc2 cells ectopically xenografted in nude mouse assessed as tumor growth at 100 uM pretreated with compound followed by ultrasound irradiation measured on day 4 post dosing relative to control; assay type: functional
HeLa [23] = experiment: Cytotoxicity against human HeLa cells assessed as reduction in cell viability at 0.5 uM preincubated for 3 hrs followed by 11.4 J/cm'-2 white light irradiation for 30 sec measured after 24 hrs by MTT assay relative to control; assay type: functional; details: light or radiation study
[24] = Cytotoxicity against mouse B16-F10-luc2 cells assessed as reduction in cell viability at 0.5 uM preincubated for 3 hrs followed by 45 J/cm'-2 ultrasound irradiation for 30 sec measured after 24 hrs by MTT assay relative to control; assay type: functional; details: B16-F10-luc2, light or radiation study
HeLa [25] = experiment: Cytotoxicity against human HeLa cells assessed as reduction in cell viability at 0.5 uM preincubated for 3 hrs followed by 45 J/cm'-2 ultrasound irradiation for 30 sec measured after 24 hrs by MTT assay relative to control; assay type: functional; details: light or radiation study
A-431 [26] = experiment: Antitumor activity against human A431 cells ectopically xenografted in topically dosed SCID mouse assessed as tumor growth treated for 4 hrs via Metvix cream measured on day 7 post dosing relative to control; assay type: functional
A-431 [27] = experiment: Antitumor activity against human A431 cells ectopically xenografted in topically dosed SCID mouse assessed as tumor growth pretreated for 4 hrs via Metvix cream followed by 220 J/cm'-2 ultrasound irradiation measured on day 7 post dosing relative to control; assay type: functional
Mus musculus [28] = experiment: Toxicity in topically dosed SCID mouse xenografted ectopically with human A431 cells assessed as reduction in body weight pretreated for 4 hrs via Metvix cream followed by 220 J/cm'-2 ultrasound irradiation measured on day 7 post dosing; assay type: organism-based, A-431; details: in vivo, topical_or_ocular
Mus musculus [29] = experiment: Toxicity in topically dosed SCID mouse xenografted ectopically with human A431 cells assessed as reduction in body weight pretreated for 4 hrs via Metvix cream followed by 40 J/cm'-2 red light irradiation measured on day 7 post dosing; assay type: organism-based, A-431; details: in vivo, topical_or_ocular
A-431 [30] = experiment: Antitumor activity against human A431 cells ectopically xenografted in topically dosed SCID mouse assessed as tumor growth pretreated for 4 hrs via Metvix cream followed by 40 J/cm'-2 red light irradiation measured on day 7 post dosing relative to control; assay type: functional

With `NCC(=O)CCC(=O)O` [AMINOLEVULINIC ACID] the inhibition (A-431 [1]) was “Active”, the inhibition at 2 µM (A-431 [2]) was 31% and the inhibition (A-431 [3]) was “Active”. For the same compound, the inhibition at 2 µM (A-431 [4]) was 43%.
For `O=C([O-])c1c(Cl)c(Cl)c(Cl)c(Cl)c1-c1c2cc(I)c(=O)c(I)c-2oc2c(I)c([O-])c(I)cc12.[Na+].[Na+]` [ROSE BENGAL SODIUM], the Activity [5] was “Active”, the Activity [6] was 400% and the inhibition at 0.5 µM [7] was 40%. The inhibition at 0.5 µM [8] was 50%, the Activity [9] was “Active” and the inhibition at 0.5 µM (HeLa [10]) was 50%. For the same compound, the inhibition (RIF-1 [11]) was “inactive”, the inhibition at 0.5 µM [12] was 7% and the inhibition at 0.5 µM [13] was 50%. For the same compound, the inhibition at 0.5 µM (HeLa [14]) was 50%, the Activity [15] was 400% and the inhibition (RIF-1 [16]) was “Active”. For the same compound, the Activity (Mus musculus [17]) was “Non-toxic”, the inhibition at 0.5 µM [18] was 50% and the Activity (Mus musculus [19]) was “Non-toxic”. The inhibition at 0.5 µM [20] was 18%, the inhibition at 0.5 µM [21] was 50% and the Activity [22] was 120%. The inhibition at 0.5 µM (HeLa [23]) was 50%, the inhibition at 0.5 µM [24] was 25% and the inhibition at 0.5 µM (HeLa [25]) was 50%.
`C=CC1=C(C)c2cc3[nH]c(cc4nc(cc5[nH]c(cc1n2)c(C)c5CCC(=O)O)C(CCC(=O)O)=C4C)c(C)c3C=C` [PROTOPORPHYRIN] showed an Activity [5] of 60% and an Activity [9] of 17%.
With `COC(=O)CCC(=O)CN` [METHYL AMINOLEVULINATE] the Activity (A-431 [26]) was 90%, the Activity (A-431 [27]) was 11% and the Activity (Mus musculus [28]) was “Non-toxic”. For the same compound, the Activity (Mus musculus [29]) was “Non-toxic” and the Activity (A-431 [30]) was 22%.
